In the library only some 1.6% were active in any assay of this set; here they are far more common.
proCasp7 act: counter-screen: procaspase-7 (human) activation. P55210. hit rate 0.093% among 330,000. recombinant procaspase-7, Ac-DEVD-pNA absorbance 405 nm; D23A/D198A/D206A triple mutant, cannot self-cleave; scale: DMSO 0, 5 µM enzyme 100. activation, % at 8.5 µM;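 active means percent activation above the screen-wide mean plus 3 SD, cut at about 25% in these data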
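Detection: p-Nitroaniline absorbance at 405 nm, read at 0 and 120 min; system: Uncleavable procaspase-7 mutant enzyme; evaluation: % activation from two-timepoint absorbance difference, scaled to controls; times: 1 h enzyme–compound preincubation and 2 h substrate reaction, both 25 °C; buffer or medium: Zinc-free HEPES pH 7.4 with 300 mM NaCl, 0.01% Triton X-100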
proCasp3 act: procaspase-3 (human) activation | P42574 | recombinant procaspase-3 D3A, Ac-DEVD-pNA absorbance 405 nm | activation, % at 8.5 µM | hit rate 0.11% among 330,000 | AID 463141;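 active means activation above the mean of all tested compounds plus 3 SD, cut at about 21% in these data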
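Test system: Procaspase-3 D3A mutant; medium: Zinc-free HEPES/NaCl buffer with 0.01% Triton X-100 at pH 7.4; reagent: DEVD-pNA substrate; doses: one concentration, 8.5 µM nominal, 0.8% DMSO; times: 1 h preincubation plus 2 h reaction at 25 °C; signal: Epi-absorbance at 405 nm of released p-nitroaniline, 0 and 120 min; replicates: singlicate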
PLC-gamma1 inh: PLC-gamma1 (human) inhibition, primary screen; P19174; purified PLC-gamma1, fluorogenic substrate, fluorescence; hit rate 0.84% among 370,000; inhibition, % at 12.2 µM; in the data active means inhibition above about 9.5%
Target sequence (P19174 whole entry, looked up): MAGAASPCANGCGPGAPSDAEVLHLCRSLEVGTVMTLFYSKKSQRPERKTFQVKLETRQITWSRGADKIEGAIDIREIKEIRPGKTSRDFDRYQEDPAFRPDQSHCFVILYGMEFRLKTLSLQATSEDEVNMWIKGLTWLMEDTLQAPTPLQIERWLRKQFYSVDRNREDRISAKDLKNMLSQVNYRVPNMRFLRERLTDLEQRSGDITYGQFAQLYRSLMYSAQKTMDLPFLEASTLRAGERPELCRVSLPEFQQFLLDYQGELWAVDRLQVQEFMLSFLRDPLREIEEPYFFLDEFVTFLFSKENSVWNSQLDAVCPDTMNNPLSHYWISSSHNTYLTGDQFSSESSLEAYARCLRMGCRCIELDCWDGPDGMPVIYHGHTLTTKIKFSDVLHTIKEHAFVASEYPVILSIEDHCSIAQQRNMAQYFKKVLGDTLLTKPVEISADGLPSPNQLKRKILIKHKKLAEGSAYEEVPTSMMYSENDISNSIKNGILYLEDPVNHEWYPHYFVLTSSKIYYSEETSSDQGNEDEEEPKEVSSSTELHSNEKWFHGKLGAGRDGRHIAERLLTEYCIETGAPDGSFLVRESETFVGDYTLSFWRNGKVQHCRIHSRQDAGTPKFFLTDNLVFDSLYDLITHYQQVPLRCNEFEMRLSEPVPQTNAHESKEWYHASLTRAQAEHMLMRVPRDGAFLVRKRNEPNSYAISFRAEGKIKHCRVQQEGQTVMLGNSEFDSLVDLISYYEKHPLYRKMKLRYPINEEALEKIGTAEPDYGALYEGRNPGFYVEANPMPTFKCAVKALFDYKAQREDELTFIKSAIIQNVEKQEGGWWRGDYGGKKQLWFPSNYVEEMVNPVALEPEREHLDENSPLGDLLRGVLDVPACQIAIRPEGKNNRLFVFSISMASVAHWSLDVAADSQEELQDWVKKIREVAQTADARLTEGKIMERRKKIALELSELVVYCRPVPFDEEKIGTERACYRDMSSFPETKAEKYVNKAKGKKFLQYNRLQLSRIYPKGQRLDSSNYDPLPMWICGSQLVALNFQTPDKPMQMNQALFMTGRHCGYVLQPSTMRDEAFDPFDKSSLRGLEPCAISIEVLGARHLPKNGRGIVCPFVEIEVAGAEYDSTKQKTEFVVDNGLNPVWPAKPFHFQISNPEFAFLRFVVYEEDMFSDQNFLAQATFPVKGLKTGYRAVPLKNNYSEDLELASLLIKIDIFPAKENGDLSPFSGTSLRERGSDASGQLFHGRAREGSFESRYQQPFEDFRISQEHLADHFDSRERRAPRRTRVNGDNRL
HGIII-sPLA2 inh: Blocks human group III sPLA2 activity. inhibition, % at 12.2 µM. QFRET BODIPY PC-A2 liposome hydrolysis, fluorescence. hit rate 0.56% among 370,000;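 active means inhibition above mean plus 3 SD of compounds lying within the high and low control bounds, cut at about 19% in these data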
PLCb3 inh: blocks human PLC-beta3 enzyme activity; inhibition, % at 12.2 µM; AID 720704; Q01970; Purified PLC-beta3, fluorogenic substrate, fluorescence; hit rate 0.18% among 370,000; in the data active means inhibition above about 11%
sPLA2 confirm: human GIII-sPLA2 inhibition, confirmation; shares compounds with HGIII-sPLA2 inh; recombinant hGIII-sPLA2, BODIPY PC-A2 QFRET fluorescence; inhibition, % at 12.2 µM; hit rate 34% among 2,000; AID 743280;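 active means mean inhibition across triplicates above the hit cutoff set in the earlier primary screen, cut at about 19% in these data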
BODIPY interf: optically interferes with 535nm fluorescence in sPLA2 counter-screen. inhibition, % at 12.2 µM. shares compounds with HGIII-sPLA2 inh. AID 743282. hit rate 8.5% among 2,000. BODIPY FL product fluorescence interference, QFRET;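 active means average inhibition above the solvent-only control mean plus 3 SD, cut at about 6% in these data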
BODIPY interf DR: counter-screen for HGIII-sPLA2 inhibitors: 535nm fluorescence interference, dose response; IC50, µM; 240 tested, under 10 active; BODIPY FL product fluorescence interference, cell-free; shares compounds with HGIII-sPLA2 inh;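 active means IC50 at or below 10 µM; inactive means IC50 above 10 µM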
Of the large screens only hits and unclear results are named; the others gave an inactive call (follow-up assays come after a bar, where shown).

Fc1ccc(NC(=S)Nc2nccs2)cc1	HGIII-sPLA2 inh 23 | sPLA2 confirm 28 | BODIPY interf inactive | BODIPY interf DR inactive
CCSc1ncc(Cl)c(C(=O)Nc2ccccc2OC)n1	HGIII-sPLA2 inh 21 | sPLA2 confirm inactive | BODIPY interf inactive
Cc1cc(NC(=O)c2cccnc2)ccc1Br	none
CC(O)(c1cccc(F)c1)c1nc(-c2ccc(S(C)(=O)=O)cc2)cs1 (stereo unspecified)	none (no result: proCasp7 act, proCasp3 act)
Cc1c(NC(=S)N/N=C\c2ccccc2O)c(=O)n(-c2ccccc2)n1C	HGIII-sPLA2 inh 34.0 | sPLA2 confirm inactive | BODIPY interf inactive
CCOC(=O)C1=NOC2COC3(CCN(c4ncccn4)CC3)OCC12 (stereo unspecified)	none
FC(F)(F)c1cc(-c2ccccc2)nc(N2CCCCCC2)n1	HGIII-sPLA2 inh 20 | sPLA2 confirm inactive | BODIPY interf inactive
CCCCn1c(=O)[nH]c(=O)c2c1nc(-c1ccccn1)n2CC	none
C=CCn1c(-c2ccco2)n[nH]c1=S	HGIII-sPLA2 inh 21 | sPLA2 confirm inactive | BODIPY interf inactive
C=CCN1C(=O)c2ccc(C(=O)OCC(=O)Nc3ccccc3OC)cc2C1=O	HGIII-sPLA2 inh 20 | sPLA2 confirm inactive | BODIPY interf inactive
Cc1ccc(S(=O)(=O)Nc2ccc3c(c2)CCC3)cc1	none
O=C(C[n+]1ccc(/C=N/O)cc1)N1CCCCC1	HGIII-sPLA2 inh 22 | sPLA2 confirm inactive | BODIPY interf inactive
O=C(Nc1ccccc1Cl)NC1CCCCCCC1	none (no result: proCasp7 act, proCasp3 act)
COc1cc(CNCCN(C)C)c(Br)cc1OCC(=O)NCc1ccccc1	HGIII-sPLA2 inh 22 | sPLA2 confirm inactive | BODIPY interf inactive
COc1cc(OC)c(C(=O)OCC(=O)Nc2c(C)n(C)n(-c3ccccc3)c2=O)cc1OC	none
CCCCCCCCN1C(=O)[C@@H](CC(=O)NCC23CC4CC(CC(C4)C2)C3)C[C@@]2(C(=O)OC)C1=C[C@H](C(C)(C)C)O[C@@H]2C	HGIII-sPLA2 inh 21 (no result: proCasp7 act, proCasp3 act) | sPLA2 confirm inactive | BODIPY interf inactive
COCCCNC(=O)C[C@H]1C[C@@]2(C(=O)OC)C(=C[C@H](C3CCCC3)O[C@@H]2C)N(CCc2ccc(OC)c(OC)c2)C1=O	none (no result: proCasp7 act, proCasp3 act)
Cc1cccc(N2CCN(C(=O)CCN3C(=S)NC(C)(C)CC3C)CC2)c1C (stereo unspecified)	HGIII-sPLA2 inh 28.1 | sPLA2 confirm inactive | BODIPY interf inactive
Cc1cc(C(=O)NC(=S)Nc2cccc(NC(=O)C(C)C)c2)ccc1[N+](=O)[O-]	none
Cc1cccc2sc(=S)[nH]c12	HGIII-sPLA2 inh 24 (no result: proCasp7 act, proCasp3 act) | sPLA2 confirm 20 | BODIPY interf inactive
S=c1[nH]nc(-c2cccs2)n1Cc1ccccc1	HGIII-sPLA2 inh 20.0 | sPLA2 confirm 20.8 | BODIPY interf inactive
O=[N+]([O-])c1cc2c(c([N+](=O)[O-])c1)Nc1ccccc1O2	HGIII-sPLA2 inh 21 (no result: proCasp7 act, proCasp3 act) | sPLA2 confirm 45 | BODIPY interf 12
C[C@@H]1CN([C@H](C)CO)C(=O)CCCn2cc(nn2)CO[C@H]1CN(C)C(=O)Nc1cccc2ccccc12	none (no result: proCasp7 act, proCasp3 act)
CCN(CC)c1ccc(/C=N/NC(=S)NC)c(O)c1	HGIII-sPLA2 inh 21 | sPLA2 confirm 37 | BODIPY interf inactive | BODIPY interf DR inactive
COc1cc2c(cc1OC)C(c1ccc([N+](=O)[O-])cc1)NCC2 (stereo unspecified)	HGIII-sPLA2 inh 19.5 | sPLA2 confirm inactive | BODIPY interf inactive
CCCNC(=S)Nc1ccc(CC(=O)OC)cc1	HGIII-sPLA2 inh 24.3 | sPLA2 confirm inactive | BODIPY interf inactive
CC(NC(=S)NC1CCCCC1)C(c1cccs1)N1CCOCC1 (stereo unspecified)	HGIII-sPLA2 inh 24.3 | sPLA2 confirm inactive | BODIPY interf inactive
COc1ccc(/C=N/NC(=S)NCc2ccccc2)cc1OC	HGIII-sPLA2 inh 24 | sPLA2 confirm inactive | BODIPY interf inactive
COc1ccc(S(=O)(=O)n2nc(-c3ccc(Cl)cc3)cc2N)cc1OC	none
Cc1onc(-c2c(Cl)cccc2Cl)c1C(=O)N/N=C(\N)COc1ccc(Cl)cc1	HGIII-sPLA2 inh 28 | sPLA2 confirm 31 | BODIPY interf inactive | BODIPY interf DR inactive
Cc1ccc(C(=O)NC2CCC(C)CC2)s1 (stereo unspecified)	none
CCn1c(-c2ccco2)n[nH]c1=S	none
CC(=O)Nc1cc(-c2cccnc2)cn2c(-c3ccc(F)cc3)cnc12	none (no result: proCasp7 act, proCasp3 act)
CCCCCCN1CCN(C2CN(CCCC)S(=O)(=O)C2)CC1 (stereo unspecified)	none (no result: proCasp7 act, proCasp3 act)
CCOC(=O)N1CCN(S(=O)(=O)c2ccc(C(=O)NNc3nc4cc(C)cc(C)c4s3)cc2)CC1	none (no result: PLC-gamma1 inh, HGIII-sPLA2 inh, PLCb3 inh)
O=C(c1ccc2c(=O)n(C3CCCC3)c(=S)[nH]c2c1)N1CCN(C2CCCCC2)CC1	none
COc1ccc2c(=O)c3c(=O)n(CCc4ccccc4)c(C(C)C)nc3oc2c1	none
COc1cccc(CNC(=O)[C@H]2CCCN2C(=O)[C@H]2CCCN2)c1	none (no result: proCasp7 act, proCasp3 act)
S=c1[nH]nc(CCc2ccccc2)n1-c1ccc(Cl)cc1	HGIII-sPLA2 inh 23.8 | sPLA2 confirm 32.2 | BODIPY interf inactive | BODIPY interf DR inactive
CCCCn1c(=NC(C)=O)c(C#N)cc2c(=O)n3cccc(C)c3nc21	none
S=c1nn[nH]c2ccccc12	HGIII-sPLA2 inh 23 (no result: proCasp7 act, proCasp3 act) | sPLA2 confirm inactive | BODIPY interf inactive
C#CCN1[C@@H]2CCN(C2)c2cc(Br)ccc2S1(=O)=O	none (no result: proCasp7 act, proCasp3 act)
CCN(CC)CCNC(=S)Nc1ccc(Cl)cc1	HGIII-sPLA2 inh 21 | sPLA2 confirm inactive | BODIPY interf inactive
CCNC1CCS(=O)(=O)C1 (stereo unspecified)	HGIII-sPLA2 inh 21.6 | sPLA2 confirm inactive | BODIPY interf inactive
Cc1nc2ccccc2c(=O)n1NC(=O)CCC(=O)O	none
O=C(CSc1cccc[n+]1[O-])Nc1cc2c(cc1Cl)C(=O)c1ccccc1C2=O	HGIII-sPLA2 inh 19.5 | sPLA2 confirm inactive | BODIPY interf 6.5
COC(=O)c1cc(-c2ccc(OC)cc2)n[nH]1	none
O=C(CN(C(=O)c1ccc(Cl)cc1)C1CCCCC1)Nc1ccc(Cl)c([N+](=O)[O-])c1	HGIII-sPLA2 inh 20 | sPLA2 confirm inactive | BODIPY interf inactive
CCCCCn1c(=NC(=O)c2cccnc2)c(C#N)cc2c(=O)n3cccc(C)c3nc21	HGIII-sPLA2 inh 19.7 | sPLA2 confirm inactive | BODIPY interf inactive
COC(=O)c1c(Sc2ccccc2)c2ccccc2n1C	HGIII-sPLA2 inh 20 | sPLA2 confirm inactive | BODIPY interf inactive
